From ChEMBL document CHEMBL2057080, “Synthesis, biological evaluation, and structure-activity relationships of a novel class of apurinic/apyrimidinic endonuclease 1 inhibitors” (J Med Chem, 2012) come the findings set out here.

The target of data set [1] is T1, DNA repair nuclease/redox regulator APEX1 (Homo sapiens, UniProt P27695). Put plainly: Inhibition of human recombinant APE1 after 15 mins by fluorescence based HTS assay. In a few lines:
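APE1 inhibition was measured in the fluorescence-based qHTS format at up to 57 µM. IC50 is the average of three separate experiments.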

Data set [2] has as its target T1, DNA repair nuclease/redox regulator APEX1. As to the kind of experiment: Inhibition of recombinant APE1 using […]-5'-AP-DNA as substrate incubated for 15 mins prior to substrate addition measured after 5 mins by PAGE analysis.
Data set [3] shares this target. Put plainly: Inhibition of APE1 in human HeLa whole cell extract using […]-5'-AP-DNA as substrate assessed as activity remaining at 100 uM incubated for 15 mins prior to substrate addition measured after 5 mins by PAGE analysis relative to control. The gist of the method: (§1)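 HeLa whole cell extract (300 ng; KCl-extracted hypotonic lysate) was preincubated with inhibitor for 15 min at room temperature, at 100 µM or at 0–100 µM. Then 0.5 pmol 32P AP-DNA was added for 5 min at 37 °C. Samples were run on denaturing PAGE, and incision is reported relative to the no-inhibitor control, from three independent measurements.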

Data set [4] has the same target. As to the kind of experiment: Competitive inhibition of recombinant APE1 using […]-5'-AP-DNA as substrate incubated for 15 mins prior to substrate addition measured after 5 mins by Lineweaver-Burk plot analysis. In a few lines:
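APE1 (~28 pM) was incubated with 0, 5, 10 or 20 µM inhibitor for 15 min at room temperature. 32P AP-DNA was added at 5–100 nM, followed by 5 min at 37 °C and denaturing PAGE. Velocities were measured, and KM and kcat came from Lineweaver–Burk plots.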

Data set [5] shares this target. As to the kind of experiment: Competitive inhibition of recombinant APE1 using […]-5'-AP-DNA as substrate assessed as decrease in APE1-DNA complex formation incubated for 10 mins prior to substrate addition measured after 5 mins by electrophoretic mobility shift assay. The gist of the method: (§2)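 APE1 (~28 nM) was preincubated without inhibitor (1% DMSO) or with 1, 3, 10, 30 or 100 µM inhibitor for 10 min on ice. Then 100 fmol (10 nM) 32P AP-DNA was added for 5 min on ice. Complexes were resolved on an 8% native gel and quantified by phosphorimager relative to control, in three independent replicates.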

The target is the same in data set [6]. As to the kind of experiment: Competitive inhibition of recombinant APE1 using […]-5'-AP-DNA as substrate assessed as decrease in APE1-DNA complex formation at 30 uM incubated for 10 mins prior to substrate addition measured after 5 mins by electrophoretic mobility shift assay. The gist of the method:
as §2

For data set [7] the target is unchanged. As to the kind of experiment: Competitive inhibition of recombinant APE1 using […]-5'-AP-DNA as substrate assessed as decrease in APE1-DNA complex formation at 10 to 100 uM preincubated with substrate for 15 mins prior to enzyme addition measured after 5 mins by electrophoretic mobility shift assay.
The target is the same in data set [8]. As to the kind of experiment: Inhibition of APE1 in human HeLa cells assessed as accumulation of genomic AP sites at 7.5 uM after 24 hrs by aldehyde reactive probe-based assay relative to control. In kind it is cell-based. In a few lines:
(§3)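 HeLa cells at 80% confluency were treated for 24 h at 37 °C with DMSO, 275 µM MMS, or 7.5 µM inhibitor, alone or combined with MMS. Genomic DNA (100 ng/µL) was labelled with Aldehyde Reactive Probe and AP sites were quantified, in triplicate. Significance was tested by Student's t test.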

For data set [9] the target is unchanged. Put plainly: Inhibition of APE1 activity in human HeLa cells assessed as fold increase in genomic AP site accumulation after 24 hrs by aldehyde reactive probe-based assay in presence of methyl methanesulfonate. In kind it is cell-based. In a few lines:
as §3

In data set [10] the test system is HeLa. As to the kind of experiment: Potentiation of methyl methanesulfonate cytotoxic activity against human HeLa cells assessed as decrease in cell viability at 5 to 10 uM after 24 hrs by CellTiterGlo assay. In kind it is functional, cell-based. In a few lines:
(§4)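 HeLa cells were seeded at 6K per well in DMEM/10% FBS and attached overnight. The medium was replaced with compound (5–30 µM) with or without MMS (0.4 mM) or TMZ (1 mM), followed by 24 h at 37 °C. Viability was read with CellTiter-Glo luminescence relative to DMSO, in duplicate. Combination values were normalized to the alkylating agent alone.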

Data set [11] relates to HeLa. As to the kind of experiment: Potentiation of temozolomide cytotoxic activity against human HeLa cells assessed as decrease in cell viability at 5 to 10 uM after 24 hrs by CellTiterGlo assay. In kind it is functional, cell-based. The gist of the method:
as §4

The test system of data set [12] is HeLa. Put plainly: Cytotoxicity against human HeLa cells at 15 uM after 24 hrs by CellTiterGlo assay. In kind it is functional. The gist of the method:
as §4

The test system of data set [13] is HeLa. As to the kind of experiment: Potentiation of methyl methanesulfonate cytotoxic activity against human HeLa cells assessed as decrease in cell viability at 1 to 2 uM incubated for 8 hrs measured after 56 hrs post compound wash-out by Hoechst 33342 staining-based assay. Format: functional.
Data set [14] relates to HeLa. As to the kind of experiment: Potentiation of temozolomide cytotoxic activity against human HeLa cells assessed as decrease in cell viability at 1 to 2 uM incubated for 8 hrs measured after 56 hrs post compound wash-out by Hoechst 33342 staining-based assay. Format: functional.
Data set [15] can be described thus: Aqueous kinetic solubility of the compound in PBS at pH 7.4. In kind it is physicochemical. To be noted: read-out: Kinetic_solubility.
Data set [16] deals with CYP2D6 (Homo sapiens, UniProt P10635). As to the kind of experiment: Inhibition of CYP2D6 at 10 uM. In kind it is ADME.
Data set [17] addresses CYP3A4 (Homo sapiens, UniProt P08684). Put plainly: Inhibition of CYP3A4 at 10 uM. In kind it is ADME.
Data set [18] deals with Liver. As to the kind of experiment: Half life in mouse liver microsomes. In kind it is ADME, Microsome. The gist of the method:
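Stability in mouse liver microsomes reported as T1/2. Done by a contract lab, and values are the average of two experiments.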

Data set [19] in a line: Chemical stability of the compound in PBS at pH 7.4 assessed as compound remaining after 48 hrs. In kind it is physicochemical. To be noted: buffer, pH 7.4, 48 h. The gist of the method:
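The compound was held in PBS pH 7.4 and the percent remaining was measured after 48 h. Done by a contract lab, and values are the average of two experiments.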

The test system of data set [20] is Plasma. As to the kind of experiment: Half life in mouse plasma. In kind it is ADME, cell-free. In a few lines:
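Stability in mouse plasma reported as T1/2. Done by a contract lab, and values are the average of two experiments.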

In data set [21] the test system is Mus musculus. Put plainly: Toxicity in CD1 mouse assessed as adverse effect at 30 mg/kg, ip after 24 hrs. In kind it is organism-based. Details: dose 30 mg/kg, route intraperitoneal. To be noted: in vivo. In a few lines: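 Male CD1 mice, 6–8 weeks old, were given 30 mg/kg IP in PEG/Cremophor EL saline vehicle.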
The test system of data set [22] is Plasma. Put plainly: Half life in CD1 mouse plasma at 30 mg/kg, ip. Format: ADME, organism-based. Also on record: dose 30 mg/kg, route intraperitoneal. To be noted: in vivo. The gist of the method:
(§5)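 Male CD1 mice, 6–8 weeks old, n = 3, were given 30 mg/kg IP in 50% PEG 200 or PEG 400 plus 10% Cremophor EL in saline. Cardiac-puncture blood was taken at 0.25, 0.5, 1, 2, 4, 8, 12 and 24 h, with heparin plasma. Brain values were multiplied by 5, and LC/MS/MS was used. The brain/plasma ratio is the average over the 8 time points.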

In data set [23] the test system is Brain. Put plainly: Half life in CD1 mouse brain at 30 mg/kg, ip. Details: dose 30 mg/kg, route intraperitoneal. To be noted: in vivo. Format: ADME, organism-based. The gist of the method: as §5
Data set [24] has as its system Plasma. As to the kind of experiment: Cmax in CD1 mouse plasma at 30 mg/kg, ip. In kind it is ADME, organism-based. Also on record: dose 30 mg/kg, route intraperitoneal. The following applies: in vivo. In a few lines:
as §5

Data set [25] has as its system Brain. As to the kind of experiment: Cmax in CD1 mouse brain at 30 mg/kg, ip. Details: dose 30 mg/kg, route intraperitoneal. The following applies: in vivo. In kind it is ADME, organism-based. The gist of the method: as §5
The subject of data set [26] is Plasma. Put plainly: Tmax in CD1 mouse plasma at 30 mg/kg, ip. Format: ADME, organism-based. Also on record: dose 30 mg/kg, route intraperitoneal. The following applies: in vivo. In a few lines: as §5
Data set [27] concerns Brain. As to the kind of experiment: Tmax in CD1 mouse brain at 30 mg/kg, ip. The following applies: in vivo. In kind it is ADME, organism-based. Also on record: dose 30 mg/kg, route intraperitoneal. The gist of the method: as §5
In data set [28] the target is T1, DNA repair nuclease/redox regulator APEX1. Put plainly: Inhibition of APE1 in human HeLa whole cell extract using […]-5'-AP-DNA as substrate at 10 uM incubated for 15 mins prior to substrate addition measured after 5 mins by PAGE analysis. The gist of the method: as §1
Data set [29] deals with HeLa. As to the kind of experiment: Potentiation of methyl methanesulfonate cytotoxic activity against human HeLa cells assessed as decrease in cell viability at 10 to 15 uM after 24 hrs by CellTiterGlo assay. Format: functional, cell-based. The gist of the method: as §4
For data set [30], the system named is HeLa. As to the kind of experiment: Potentiation of temozolomide cytotoxic activity against human HeLa cells assessed as decrease in cell viability at 10 to 15 uM after 24 hrs by CellTiterGlo assay. In kind it is functional, cell-based. In a few lines: as §4
Data set [31] deals with HeLa. As to the kind of experiment: Cytotoxicity against human HeLa cells at 30 uM after 24 hrs by CellTiterGlo assay. Format: functional. In a few lines: as §4
Data set [32] has as its system HeLa. Put plainly: Potentiation of methyl methanesulfonate cytotoxic activity against human HeLa cells assessed as decrease in cell viability at 2.5 to 5 uM incubated for 8 hrs measured after 56 hrs post compound wash-out by Hoechst 33342 staining-based assay. Format: functional.
The subject of data set [33] is HeLa. Put plainly: Potentiation of temozolomide cytotoxic activity against human HeLa cells assessed as decrease in cell viability at 2.5 to 5 uM incubated for 8 hrs measured after 56 hrs post compound wash-out by Hoechst 33342 staining-based assay. In kind it is functional.
The target of data set [34] is T1, DNA repair nuclease/redox regulator APEX1. As to the kind of experiment: Inhibition of human APE1 expressed in Escherichia coli rosetta using fluorescein-dabcyl-containing oligonucleotide as substrate after 5 mins by fluorescence spectrophotometry.

Converted amounts (≈) assume the structure as drawn. The source made the active and inactive calls. The calls are words filed in the database; no cut-off is given here.

T1 sequence (P27695 whole entry): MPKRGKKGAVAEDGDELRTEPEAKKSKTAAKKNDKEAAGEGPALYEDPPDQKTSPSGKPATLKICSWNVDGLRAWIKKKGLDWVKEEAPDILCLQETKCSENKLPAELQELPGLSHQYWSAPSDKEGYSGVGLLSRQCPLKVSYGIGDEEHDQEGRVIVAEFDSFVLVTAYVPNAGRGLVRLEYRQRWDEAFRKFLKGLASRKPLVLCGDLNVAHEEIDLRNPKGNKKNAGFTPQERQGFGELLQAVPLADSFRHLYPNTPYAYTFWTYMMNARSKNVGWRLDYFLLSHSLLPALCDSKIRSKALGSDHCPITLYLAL
Sequence of CYP3A4 (P08684 whole entry): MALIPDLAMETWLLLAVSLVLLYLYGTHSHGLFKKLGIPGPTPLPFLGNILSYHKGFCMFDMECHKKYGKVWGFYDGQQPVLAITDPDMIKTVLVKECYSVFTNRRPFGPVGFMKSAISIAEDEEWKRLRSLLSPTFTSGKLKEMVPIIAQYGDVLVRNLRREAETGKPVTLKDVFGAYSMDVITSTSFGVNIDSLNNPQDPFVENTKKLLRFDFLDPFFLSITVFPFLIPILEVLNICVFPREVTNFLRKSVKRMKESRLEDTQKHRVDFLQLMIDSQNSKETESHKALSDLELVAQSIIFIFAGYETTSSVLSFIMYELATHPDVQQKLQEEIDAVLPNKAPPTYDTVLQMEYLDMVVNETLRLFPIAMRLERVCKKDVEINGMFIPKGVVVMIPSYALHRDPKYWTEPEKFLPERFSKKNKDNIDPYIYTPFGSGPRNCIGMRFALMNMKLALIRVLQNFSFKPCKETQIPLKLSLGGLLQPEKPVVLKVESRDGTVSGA
Sequence of CYP2D6 (P10635 whole entry): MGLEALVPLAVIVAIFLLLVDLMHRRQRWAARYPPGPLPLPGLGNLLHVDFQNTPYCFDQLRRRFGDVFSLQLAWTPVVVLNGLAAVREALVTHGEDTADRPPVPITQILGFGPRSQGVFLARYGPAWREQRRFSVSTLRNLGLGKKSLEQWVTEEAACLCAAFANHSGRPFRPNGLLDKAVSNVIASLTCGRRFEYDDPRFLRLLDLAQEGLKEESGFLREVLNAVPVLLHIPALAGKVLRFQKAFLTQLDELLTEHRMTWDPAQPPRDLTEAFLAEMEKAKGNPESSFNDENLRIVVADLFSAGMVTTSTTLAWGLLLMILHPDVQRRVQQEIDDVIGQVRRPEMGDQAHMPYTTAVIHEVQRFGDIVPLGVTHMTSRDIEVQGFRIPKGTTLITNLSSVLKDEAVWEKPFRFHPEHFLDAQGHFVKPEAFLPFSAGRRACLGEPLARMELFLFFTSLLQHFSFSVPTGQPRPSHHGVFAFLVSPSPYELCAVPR

As to `CC(=O)Nc1sc2c(c1-c1nc3ccccc3s1)CCN(C(C)C)C2`, the IC50 in data set [1] was 2 µM; in data set [2], 12 µM. The results for the Activity in data set [3], in data set [12] and in [21] were 0.6%, 50% and “Non-toxic”, respectively. The inhibition result in data set [4], in [6], in data set [7] and in [8] was “Active” throughout. The inhibition entry in data set [5] is “Dose-dependent effect”. Besides, the fold change (FC) in [9] came out at 3. Also, the outcome in data set [10], in data set [11], in data set [13] and in data set [14] was Active. Moreover, in data set [15], the solubility kinetic turned out to be 20.4 µM (≈ 7.58 µg/mL). For the same compound, the values for the inhibition at 10 µM in data set [16] and in [17] were 0% and 53%, respectively. Further, the t1/2 in data set [18] is 1.33 h; in data set [20], more than 4.17 h; in data set [22] it was 2.1 h; in data set [23], 1 h. Besides, the Stability in [19] was 100%. Also, the figures for the peak concentration (Cmax) in [24] and in data set [25] were 16 µM and 217 µM, respectively. Besides, the Tmax in [26] and in data set [27] was 0.25 h in each case.

Consider `CC(=O)Nc1sc2c(c1-c1nc3ccccc3s1)CNC2`, for which the concentration for half-maximal inhibition (IC50) in data set [1] is 3.3 µM. Further, the Activity in [3] is 0.1%; in data set [31], 50%; in data set [21], “Non-toxic”. Besides, the inhibition entry in data set [28], in [4], in data set [6], in data set [7] and in data set [8] was “Active” throughout. Also, the inhibition result in data set [5] is “Dose-dependent effect”. The fold change (FC) in data set [9] was determined as 3. The outcome in data set [29], in [30], in [32] and in data set [33] was Active. Besides, the solubility kinetic in [15] was 51.6 µM (≈ 16.3 µg/mL). Also, the inhibition at 10 µM in data set [16] came to 39%; in [17], 50%. In addition, the t1/2 in data set [18] stood at 0.13 h; in data set [20], 3.55 h; in data set [22], 5 h; in data set [23], 2.5 h. The Stability in [19] came out at 100%. For the same compound, the highest concentration (Cmax) in [24] turned out to be 36 µM; in data set [25], 92 µM. Besides, the Tmax in data set [26] and in [27] was 0.25 h throughout.

In the case of `Cc1cc(C)c2c(N)c3cccc(C)c3nc2n1`, the IC50 in data set [1] and in data set [34] was 32 µM each time.
